The target in one series is Procathepsin L (Homo sapiens, UniProt P07711). Nature of the series: Inhibition of human cathepsin L using benzyloxycarbonyl-L-Leucyl-L-Arginine 4-Methyl-coumaryl-7-amide substrate by FRET assay.
The target of series [1] is Cathepsin S (Mus musculus, UniProt O70370). Nature of the series: Inhibition of mouse cathepsin S using benzyloxycarbonyl-L-Leucyl-L-Arginine 4-Methyl-coumaryl-7-amide substrate by FRET assay.
Series [2] has as its target Cathepsin S (Homo sapiens, UniProt P25774). Kind of series: Inhibition of human cathepsin S using benzyloxycarbonyl-L-Leucyl-L-Arginine 4-Methyl-coumaryl-7-amide substrate by FRET assay.
A further series is filed under the species Rattus norvegicus. Kind of series: Inhibition of rat cathepsin S G137C mutant using benzyloxycarbonyl-L-Leucyl-L-Arginine 4-Methyl-coumaryl-7-amide substrate by FRET assay.
Series [3] deals with Mus musculus. Kind of series: Inhibition of CaCl2-induced abdominal aortic aneurysm in 129SvEv mouse assessed as reduction in aortic diameter at 10 mg/kg dosed through oral gavage BID for 4 weeks with first dose given one day prior to surgery. In kind it is functional. Conditions: Abdomen.
A short description of series [4]: Dissociation constant, basic pKa of the compound. Format: physicochemical.
A further series addresses hERG (Homo sapiens, UniProt Q12809). Kind of series: Displacement of [3H]astemizole form human ERG expressed in HEK293 cell membranes at 100 uM. Conditions: HEK293 cell membranes that express human ERG, probe [3H]astemizole. On the technique in general: Displacement assays read how much labelled ligand stays bound in the presence of the test substance.
The nature of series [5]: AUC (0 to 24 hrs) in 129SvEv mouse model of CaCl2-induced abdominal aortic aneurysm at 10 mg/kg dosed through oral gavage BID for 4 weeks with first dose given one day prior to surgery. Format: ADME, organism-based, Abdomen. More on the design: time < 24 hr, dose 10 mg/kg, route oral. The note with it: in vivo.
Series [6] deals with Mus musculus. Kind of series: Inhibition of CaCl2-induced abdominal aortic aneurysm in 129SvEv mouse assessed as reduction in aortic diameter at 1 to 30 mg/kg dosed through oral gavage BID for 4 weeks with first dose given one day prior to surgery. Format: functional, organism-based. Conditions: Abdomen.
The test system of series [7] is Plasma. Kind of series: Stability in rat plasma assessed as loss of parent compound after 30 mins. Format: ADME, cell-free. The note with it: 0.5 h. A digest of the protocol: (§1)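 Compound incubated in human or rat plasma for up to 30 min; loss of parent compound tested for statistical significance.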
Series [8] can be described thus: Drug metabolism in dog liver microsomes after 30 mins at 4 uM. In kind it is ADME, Canis lupus familiaris. Conditions: read-out: Drug metabolism.
Series [9] concerns Plasma. Nature of the series: Stability in human plasma assessed as loss of parent compound after 30 mins. In kind it is ADME, cell-free. The note with it: 0.5 h. A digest of the protocol: as §1
A short description of series [10]: Drug metabolism in mouse liver microsomes after 30 mins at 4 uM. In kind it is ADME. Conditions: read-out: Drug metabolism. In general terms: Liver microsomes are vesicles of endoplasmic reticulum, rich in cytochrome P450 enzymes.
Series [11] can be described thus: Drug metabolism in rat liver microsomes after 30 mins at 4 uM. Conditions: read-out: Drug metabolism. In kind it is ADME.
The nature of series [12]: AUC (0 to 24 hrs) in 129SvEv mouse model of CaCl2-induced abdominal aortic aneurysm at 3 mg/kg dosed through oral gavage BID for 4 weeks with first dose given one day prior to surgery. In kind it is ADME, organism-based, Abdomen. More on the design: time < 24 hr, dose 3 mg/kg, route oral. Conditions: in vivo.
For series [13], the system named is Mus musculus. Nature of the series: Inhibition of CaCl2-induced abdominal aortic aneurysm in 129SvEv mouse assessed as reduction in aortic diameter at 3 mg/kg dosed through oral gavage BID for 4 weeks with first dose given one day prior to surgery. Format: functional. Conditions: Abdomen.
The target in the next series is CYP2C9 (Homo sapiens, UniProt P11712). Nature of the series: Inhibition of CYP2C9 (unknown origin) using diclofenac substrate at 10 uM. Format: ADME. The note with it: probe diclofenac.
A short description of series [14]: Clearance in Beagle dog at 1 mg/kg, iv or 3 mg/kg, po. The note with it: in vivo. In kind it is ADME, organism-based, Canis lupus familiaris.
Series [15] in a line: Lipophilicity, log P of the compound. Format: physicochemical. Conditions: octanol/water.
Series [16] is described as follows: Drug metabolism in human liver microsomes after 30 mins at 4 uM. Format: ADME. Conditions: read-out: Drug metabolism.
Series [17] is described as follows: Lipophilicity, log D of the compound at pH 4.0. Format: physicochemical. Conditions: buffer.
A short description of series [18]: AUC (0 to 24 hrs) in 129SvEv mouse model of CaCl2-induced abdominal aortic aneurysm at 1 mg/kg dosed through oral gavage BID for 4 weeks with first dose given one day prior to surgery. In kind it is ADME, organism-based, Abdomen. More on the design: time < 24 hr, dose 1 mg/kg, route oral. The note with it: in vivo.
The target of another series is CYP3A4 (Homo sapiens, UniProt P08684). Nature of the series: Inhibition of CYP3A4 (unknown origin) using midazolam substrate at 10 uM. Format: ADME. Conditions: probe midazolam.
For another series, the target named is CYP2D6 (Homo sapiens, UniProt P10635). Nature of the series: Inhibition of CYP2D6 (unknown origin) using bufuralol substrate at 10 uM. Format: ADME. The note with it: probe bufuralol.
Series [19] is described as follows: Oral bioavailability in Beagle dog at 3 mg/kg. Format: ADME, organism-based, Canis lupus familiaris. Conditions: in vivo.
Series [20] relates to Mus musculus. Nature of the series: Inhibition of CaCl2-induced abdominal aortic aneurysm in 129SvEv mouse assessed as reduction in aortic diameter at 1 mg/kg dosed through oral gavage BID for 4 weeks with first dose given one day prior to surgery. Format: functional. The note with it: Abdomen.
Series [21] is described as follows: Solubility in simulated gastric fluid. In kind it is ADME.
Series [22] in a line: AUC (0 to 24 hrs) in 129SvEv mouse model of CaCl2-induced abdominal aortic aneurysm at 30 mg/kg dosed through oral gavage BID for 4 weeks with first dose given one day prior to surgery. In kind it is ADME, organism-based, Abdomen. More on the design: time < 24 hr, dose 30 mg/kg, route oral. Conditions: in vivo.
A further series deals with MDCK. Kind of series: Permeability from apical to basolateral side in MDCK cells at 2.5 uM incubated for 1 hr. In kind it is ADME, cell-based, Canis lupus familiaris. The note with it: dog.
Series [23] relates to Mus musculus. Kind of series: Inhibition of CaCl2-induced abdominal aortic aneurysm in 129SvEv mouse assessed as reduction in aortic diameter at 30 mg/kg dosed through oral gavage BID for 4 weeks with first dose given one day prior to surgery. In kind it is functional. Conditions: Abdomen.
The nature of series [24]: Volume of distribution in Beagle dog at 1 mg/kg, iv or 3 mg/kg, po. In kind it is ADME, organism-based, Canis lupus familiaris. The note with it: in vivo.

In brackets after ≈: the same amount, converted by molar mass. Activity calls are given as the source filed them. The rule behind the calls is not given here. Some results are limits rather than exact numbers.

Chain of Cathepsin S (Mus musculus, UniProt O70370) (O70370 whole entry): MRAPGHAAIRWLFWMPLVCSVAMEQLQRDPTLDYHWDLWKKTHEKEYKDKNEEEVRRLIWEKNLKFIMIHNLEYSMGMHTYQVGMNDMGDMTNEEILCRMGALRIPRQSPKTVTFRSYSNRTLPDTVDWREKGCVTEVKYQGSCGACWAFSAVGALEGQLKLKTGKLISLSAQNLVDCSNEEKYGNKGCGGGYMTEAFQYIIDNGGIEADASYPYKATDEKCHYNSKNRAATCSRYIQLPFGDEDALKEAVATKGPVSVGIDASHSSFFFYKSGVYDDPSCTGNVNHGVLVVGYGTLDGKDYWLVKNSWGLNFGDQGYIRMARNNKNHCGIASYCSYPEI
Chain of Cathepsin S (Homo sapiens, UniProt P25774) (P25774 whole entry): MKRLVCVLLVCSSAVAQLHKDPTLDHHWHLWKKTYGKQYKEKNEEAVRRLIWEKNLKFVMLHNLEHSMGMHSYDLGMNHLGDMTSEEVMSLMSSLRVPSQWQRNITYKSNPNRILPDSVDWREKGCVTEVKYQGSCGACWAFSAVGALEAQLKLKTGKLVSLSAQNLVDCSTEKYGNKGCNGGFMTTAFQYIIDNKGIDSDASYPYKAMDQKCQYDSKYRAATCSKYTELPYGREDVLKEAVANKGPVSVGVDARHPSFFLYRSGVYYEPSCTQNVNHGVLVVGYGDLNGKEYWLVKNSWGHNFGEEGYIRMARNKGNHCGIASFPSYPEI
Chain of CYP2D6 (P10635 whole entry): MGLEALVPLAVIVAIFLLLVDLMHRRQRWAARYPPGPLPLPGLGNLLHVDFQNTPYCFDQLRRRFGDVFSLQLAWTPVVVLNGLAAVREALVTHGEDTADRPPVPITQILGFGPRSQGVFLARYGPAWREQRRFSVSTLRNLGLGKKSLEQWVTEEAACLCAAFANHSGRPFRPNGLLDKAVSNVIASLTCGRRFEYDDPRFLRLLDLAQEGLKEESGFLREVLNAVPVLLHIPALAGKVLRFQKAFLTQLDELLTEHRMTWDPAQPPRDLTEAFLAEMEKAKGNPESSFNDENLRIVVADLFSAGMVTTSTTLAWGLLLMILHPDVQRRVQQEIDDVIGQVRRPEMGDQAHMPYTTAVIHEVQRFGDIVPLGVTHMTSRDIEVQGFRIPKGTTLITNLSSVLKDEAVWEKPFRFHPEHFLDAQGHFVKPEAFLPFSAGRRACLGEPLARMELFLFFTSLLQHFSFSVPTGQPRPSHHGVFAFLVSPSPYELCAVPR
Chain of CYP2C9 (P11712 whole entry): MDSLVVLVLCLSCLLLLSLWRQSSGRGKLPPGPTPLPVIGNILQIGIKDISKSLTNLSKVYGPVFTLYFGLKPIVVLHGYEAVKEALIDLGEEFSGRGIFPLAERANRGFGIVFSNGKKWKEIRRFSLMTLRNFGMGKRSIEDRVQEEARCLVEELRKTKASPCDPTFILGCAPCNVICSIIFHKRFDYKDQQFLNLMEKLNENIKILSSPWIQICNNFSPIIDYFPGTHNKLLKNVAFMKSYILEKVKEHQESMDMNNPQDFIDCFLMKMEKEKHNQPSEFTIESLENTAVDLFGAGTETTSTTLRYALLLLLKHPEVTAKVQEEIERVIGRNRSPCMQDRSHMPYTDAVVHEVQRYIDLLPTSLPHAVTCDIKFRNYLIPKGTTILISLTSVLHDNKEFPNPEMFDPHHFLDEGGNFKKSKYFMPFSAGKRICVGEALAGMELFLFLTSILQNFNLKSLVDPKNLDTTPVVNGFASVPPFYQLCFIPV
Chain of CYP3A4 (P08684 whole entry): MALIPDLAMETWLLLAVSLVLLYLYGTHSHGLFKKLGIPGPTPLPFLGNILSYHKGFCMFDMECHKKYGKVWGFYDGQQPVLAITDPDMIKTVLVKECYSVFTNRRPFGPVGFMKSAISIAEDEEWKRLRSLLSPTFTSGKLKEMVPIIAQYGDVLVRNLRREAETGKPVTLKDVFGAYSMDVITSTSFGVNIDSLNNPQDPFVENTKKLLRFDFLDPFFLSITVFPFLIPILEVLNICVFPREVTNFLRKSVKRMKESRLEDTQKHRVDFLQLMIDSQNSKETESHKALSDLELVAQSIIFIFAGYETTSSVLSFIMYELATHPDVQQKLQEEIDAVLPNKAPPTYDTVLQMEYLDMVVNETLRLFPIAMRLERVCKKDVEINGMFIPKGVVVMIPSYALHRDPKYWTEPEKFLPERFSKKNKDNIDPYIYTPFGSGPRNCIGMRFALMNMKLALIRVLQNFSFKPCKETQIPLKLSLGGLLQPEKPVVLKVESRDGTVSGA
Chain of Procathepsin L (P07711 whole entry): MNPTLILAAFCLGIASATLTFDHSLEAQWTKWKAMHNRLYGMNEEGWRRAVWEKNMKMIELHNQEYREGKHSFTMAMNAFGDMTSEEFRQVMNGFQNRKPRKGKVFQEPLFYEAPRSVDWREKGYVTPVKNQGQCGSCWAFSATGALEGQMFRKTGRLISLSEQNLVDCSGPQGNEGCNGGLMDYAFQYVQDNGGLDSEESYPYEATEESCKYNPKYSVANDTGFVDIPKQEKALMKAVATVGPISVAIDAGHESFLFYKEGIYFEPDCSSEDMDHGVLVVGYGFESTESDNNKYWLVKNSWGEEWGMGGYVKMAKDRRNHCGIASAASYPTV
Chain of hERG (Q12809 whole entry): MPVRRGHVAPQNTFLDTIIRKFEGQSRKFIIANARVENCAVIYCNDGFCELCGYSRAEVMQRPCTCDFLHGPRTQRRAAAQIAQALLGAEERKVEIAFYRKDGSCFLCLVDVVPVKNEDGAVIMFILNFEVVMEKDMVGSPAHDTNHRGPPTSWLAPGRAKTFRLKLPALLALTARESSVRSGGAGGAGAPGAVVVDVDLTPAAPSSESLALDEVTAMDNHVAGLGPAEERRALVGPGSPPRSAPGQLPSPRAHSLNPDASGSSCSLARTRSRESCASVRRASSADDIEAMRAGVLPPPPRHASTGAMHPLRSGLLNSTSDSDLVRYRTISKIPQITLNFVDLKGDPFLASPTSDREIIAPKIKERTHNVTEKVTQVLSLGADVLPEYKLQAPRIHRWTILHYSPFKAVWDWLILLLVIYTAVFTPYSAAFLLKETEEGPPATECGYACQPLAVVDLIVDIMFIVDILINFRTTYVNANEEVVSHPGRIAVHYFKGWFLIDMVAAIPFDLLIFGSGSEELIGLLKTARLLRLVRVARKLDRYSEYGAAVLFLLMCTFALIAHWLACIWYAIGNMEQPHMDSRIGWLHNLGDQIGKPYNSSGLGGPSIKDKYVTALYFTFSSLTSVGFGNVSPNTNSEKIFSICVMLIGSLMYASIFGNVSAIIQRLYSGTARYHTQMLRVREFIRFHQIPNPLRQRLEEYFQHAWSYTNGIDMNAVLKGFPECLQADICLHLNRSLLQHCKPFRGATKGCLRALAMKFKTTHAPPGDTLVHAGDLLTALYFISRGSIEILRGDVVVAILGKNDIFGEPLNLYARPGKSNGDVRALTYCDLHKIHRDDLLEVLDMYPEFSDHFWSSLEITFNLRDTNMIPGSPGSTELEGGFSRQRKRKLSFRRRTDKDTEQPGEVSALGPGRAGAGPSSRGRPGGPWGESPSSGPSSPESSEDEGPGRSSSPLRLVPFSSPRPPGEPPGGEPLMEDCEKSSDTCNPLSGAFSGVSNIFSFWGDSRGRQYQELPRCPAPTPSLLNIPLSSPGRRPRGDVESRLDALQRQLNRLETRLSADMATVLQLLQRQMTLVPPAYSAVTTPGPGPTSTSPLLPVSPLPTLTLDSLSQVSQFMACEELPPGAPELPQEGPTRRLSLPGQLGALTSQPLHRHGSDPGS

Usually IC50 stands for the concentration that inhibits the measured activity by half. A low value points to inhibition by little substance. As a reminder, the inhibition is how much of the control response was suppressed. Consider `O=C(N[C@@H]1CCCc2ccc(/N=C/N3CCCCCC3)cc21)c1ccc(Br)cc1`, for which the results for the IC50 against Procathepsin L, against Cathepsin S [1] and against Cathepsin S [2] were > 100 µM, 1.57 µM and 1.17 µM, respectively. In addition, in the series listed under Rattus norvegicus, the inhibition result was “inactive”.
Regarding `CN1CCN(c2ccc3c(c2)C(NC(=O)c2ccccc2)CCC3)CC1` (centres undefined), the half-maximal inhibitory concentration (IC50) against Cathepsin S [1] amounted to 3.93 µM; against Cathepsin S [2], 4 µM. In the series filed under Rattus norvegicus, the inhibition result was “inactive”.
As for `CN1CCN(C(=O)Nc2ccc3c(c2)C(NC(=O)c2ccccc2)CCC3)CC1` (centres undefined), the IC50 against Cathepsin S [1] worked out at 2.78 µM; at Cathepsin S [2] it was 1.29 µM. In addition, the inhibition result in the series filed under Rattus norvegicus was “inactive”.
By inhibition in vivo is commonly meant how much of the control response was suppressed. As usually defined, the pKa is the negative logarithm of the acid dissociation constant. A lower pKa goes with a group that gives up its proton readily. Usually AUC(0-t) stands for the area under the concentration-time curve up to a stated or last time point. By logP is commonly meant the decadic logarithm of the partition coefficient of the neutral form, usually between octanol and water. Higher therefore signals higher lipophilicity. Broadly, the logD is lipophilicity at a set pH, counting ionised and neutral species. High values mean higher lipophilicity, low ones lower lipophilicity. One may read the bioavailability as dose-corrected exposure relative to a reference, in per cent. Read a low bioavailability as little systemic uptake. The term solubility denotes how much of the substance goes into solution per volume. A higher solubility goes with a readily soluble substance. For `CNC(=O)O[C@H]1COc2ccc(N3CCN(C4COC4)CC3)cc2[C@@H]1NC(=O)c1ccc(F)cc1`, the inhibition in vivo at 10 mg/kg in the series with Mus musculus [3] was 87%. Also, in [4], the pKa was 5.11. The figures for the 50% inhibitory concentration (IC50) on Cathepsin S [1] and against Cathepsin S [2] were 0.00167 µM and 0.0077 µM, respectively. On hERG, this molecule registered an inhibition at 100 µM of 6%. Moreover, the AUC(0-t) at 24 h in series [5] stood at 5880 ng·h/mL; in [12], 2330 ng·h/mL; in [18] it was 756 ng·h/mL; in series [22] it was 35400 ng·h/mL. Further, the inhibition result in the series on Mus musculus [6] is “Dose-dependent effect”. Besides, the Stability result in the series with Plasma [7] and with Plasma [9] was “Stable” throughout. For the same molecule, the metabolised at 0.5 h, 4 µM in series [8], in series [10], in series [11] and in series [16] was < 20% in each case. In addition, in the series listed under Rattus norvegicus, the inhibition result was “inactive”. Also, the inhibition in vivo at 3 mg/kg with Mus musculus [13] stood at 83%. Moreover, the inhibition at 10 µM on CYP2C9, at CYP3A4 and against CYP2D6 was < 15% in each case. In addition, the clearance in series [14] was < 4 mL/min/kg. In addition, in series [15], the lipophilicity (logP) came out at 2.24. In series [17], the logD was found to be 1. In series [19], the bioavailability was > 75%. Further, in the series on Mus musculus [20], the inhibition in vivo at 1 mg/kg turned out to be 58%. Moreover, the concentration in solution in series [21] (solubility) came to 1440 µg/mL (≈ 2970 µM). The permeability with MDCK is recorded as > 4%. Also, in the series with Mus musculus [23], the inhibition in vivo at 30 mg/kg turned out to be 87%. Besides, the Vd in series [24] is < 1 L/kg.
The molecule `CNC(=O)O[C@H]1CCc2ccc(N3CCN(C4COC4)CC3)cc2[C@@H]1NC(=O)c1ccc(F)cc1` gave a pKa in series [4] of 5. The IC50 against Cathepsin S [1] was 0.00391 µM; at Cathepsin S [2], 0.0124 µM. Besides, the inhibition entry in the series with Mus musculus [6] was “Dose-dependent effect”. Further, the metabolised at 0.5 h, 4 µM in series [8], in series [10], in series [11] and in [16] was < 20% each time. In addition, the inhibition entry in the series filed under Rattus norvegicus is “inactive”. Besides, the inhibition at 10 µM on CYP2C9, at CYP3A4 and at CYP2D6 was < 15% each time. For the same molecule, the clearance in [14] was < 4 mL/min/kg. This molecule came in with a logP in series [15] of 2.24. In addition, the logD in series [17] was 1.2. Further, the bioavailability in [19] is > 75%. Also, the solubility in series [21] is 1130 µg/mL (≈ 2340 µM). Further, the permeability in the series with MDCK is recorded as > 4%. For the same molecule, the Vd in series [24] is < 1 L/kg.

These data come from ChEMBL document CHEMBL3351795, “Discovery of Cathepsin S Inhibitor LY3000328 for the Treatment of Abdominal Aortic Aneurysm” (ACS Med Chem Lett, 2014).
